Target: T1, Peroxisome proliferator-activated receptor delta (Homo sapiens, UniProt Q03181)
T1 sequence (Q03181 whole entry): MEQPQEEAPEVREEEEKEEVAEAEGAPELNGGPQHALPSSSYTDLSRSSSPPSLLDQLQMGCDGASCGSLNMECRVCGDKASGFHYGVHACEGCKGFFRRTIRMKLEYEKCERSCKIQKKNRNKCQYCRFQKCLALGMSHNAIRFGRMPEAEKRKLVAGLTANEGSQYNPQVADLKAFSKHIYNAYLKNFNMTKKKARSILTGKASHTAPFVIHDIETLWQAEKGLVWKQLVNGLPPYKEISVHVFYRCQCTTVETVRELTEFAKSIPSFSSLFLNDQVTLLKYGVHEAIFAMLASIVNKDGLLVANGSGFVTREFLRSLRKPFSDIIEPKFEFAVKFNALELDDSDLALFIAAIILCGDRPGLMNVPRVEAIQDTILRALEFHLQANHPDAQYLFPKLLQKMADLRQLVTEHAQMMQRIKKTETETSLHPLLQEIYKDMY
Assay: Activity at GAL4-tagged PPARdelta (unknown origin) expressed in COS7 cells assessed as receptor transactivation by luciferase reporter gene assay
Assay type: cell-based, COS-7
Outline: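 Each PPAR subtype was tested as a Gal4 fusion carrying the human hinge region and LBD (cDNA from human monocytes) in transiently transfected COS-7 cells (Lipofectamine LTX), with a pFR-Luc reporter and pRL-SV40 for normalization. Compound in 0.1% DMSO was added 5 h post-transfection and incubated overnight. Firefly/renilla RLU was scaled to 1 μM GW7647 (α), L165,041 (δ) or pioglitazone (γ).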

With COc1ccc(C(=O)Nc2cccc(C(=O)O)c2)c(NC(=O)c2ccc(C(C)(C)C)cc2)c1 the EC50 was 3 µM.

From ChEMBL document CHEMBL3351394 (J Med Chem, 2014)
